From ChEMBL document CHEMBL1165941, “Design and synthesis of 2,4-disubstituted polyhydroquinolines as prospective antihyperglycemic and lipid modulating agents” (Bioorg Med Chem, 2010)
Activity calls are given as the source filed them. The calls are words filed in the database; no cut-off is given here.

Legend:
[1] = biological target: T1, Tyrosine-protein phosphatase non-receptor type 1 (Homo sapiens) (UniProt P18031); assay: Inhibition of PTP1B assessed as p-nitrophenolate ion production at 100 uM pretreated for 10 mins measured after 30 mins
T1 sequence (whole entry): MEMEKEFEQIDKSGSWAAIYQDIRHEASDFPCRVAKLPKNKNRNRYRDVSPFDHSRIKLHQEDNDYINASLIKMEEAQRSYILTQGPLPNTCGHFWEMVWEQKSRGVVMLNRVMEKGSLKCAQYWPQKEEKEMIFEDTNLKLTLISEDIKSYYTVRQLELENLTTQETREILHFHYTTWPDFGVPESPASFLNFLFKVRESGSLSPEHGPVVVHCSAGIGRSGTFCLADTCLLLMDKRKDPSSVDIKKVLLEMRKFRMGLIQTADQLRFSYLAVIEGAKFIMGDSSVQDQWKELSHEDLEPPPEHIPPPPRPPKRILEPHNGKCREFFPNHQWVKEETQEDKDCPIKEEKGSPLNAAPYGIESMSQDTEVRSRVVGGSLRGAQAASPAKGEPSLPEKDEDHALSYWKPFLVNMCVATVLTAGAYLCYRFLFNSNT
Procedure, shortened: (§1)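 PTP1B was preincubated 10 min with compound, with and without 0.01% Triton X-100. Substrate was 10 mM pNPP in 50 mM HEPES pH 7.0 with 1 mM DTT and 2 mM EDTA. After 30 min at 37 °C the reaction was stopped with 0.1 N NaOH and A410 was read. Product was calculated with ε 1.78×10⁴ M⁻¹cm⁻¹. Sodium orthovanadate served as standard. IC50 came from dose–response curves.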

[2] = system: Rattus norvegicus; assay: Antidyslipidemic activity in Charles Foster rat assessed as reduction of Triton WR-1339-induced increase of blood total cholesterol level at 100 mg/kg, po after 18 hrs; assay type: functional; design: scale not given: the % may be the effect or the level left
Procedure, shortened: (§2)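 Hyperlipidemia induced by Triton WR-1339, 400 mg/kg ip, in adult male Charles Foster rats (200–225 g), five per group. Compounds were macerated in 0.2% w/v gum acacia, suspended in water and given 100 mg/kg po together with triton. Plasma was obtained by centrifugation at 2500g, 4 °C, 10 min and diluted 1:3 in saline. TC, PL and TG were measured by enzymatic methods.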

[3] = system: Rattus norvegicus; assay: Antidyslipidemic activity in Charles Foster rat assessed as reduction of Triton WR-1339-induced increase of blood triglyceride level at 100 mg/kg, po after 18 hrs; assay type: functional; design: scale not given: the % may be the effect or the level left; procedure, shortened: as §2
[4] = biological target: Dipeptidyl peptidase 4 (Homo sapiens) (UniProt P27487); assay: Inhibition of DPP4 at 100 uM after 15 mins by spectrofluorimeter
Procedure, shortened: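 DPP-IV activity was measured at 37 °C as Gly-Pro-AMC (30 µM) cleavage in Tris–HCl pH 7.4 with test compound. Fluorescence was read at excitation 355 nm and emission 460 nm. The initial rate was taken over the first 15 min.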

[5] = Inhibition of glycogen phosphorylase assessed as […] phosphate release at 100 uM after 30 mins
Procedure, shortened: (§3)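 Glycogen phosphorylase was incubated with glycogen, glucose-1-phosphate, NaF and 5′-AMP for 30 min at 37 °C. The reaction was stopped with 10% TCA and 0.1 M sodium acetate. Samples were held overnight at 4 °C, then released Pi was measured.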

[6] = system: Rattus norvegicus; assay: Antihyperglycemic activity in Charles Foster-Wistar albino rat sucrose loaded model assessed as decrease of blood glucose level at 100 mg/kg, po administered 30 mins before glucose challenge measured up to 120 mins by glucometer; assay type: functional; design: scale not given: the % may be the effect or the level left; details: in the assay text read “Sprague-Dawley” for “Charles Foster-Wistar”
Procedure, shortened: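 Sprague–Dawley male rats with blood glucose 60–80 mg/dl, 5–6 per group, received 100 mg/kg orally as a suspension in 1.0% gum acacia; controls received vehicle. Sucrose 10.0 g/kg was given orally 30 min later. Glucose was read by glucometer at 30, 60, 90 and 120 min. Food was withheld. Percent activity came from AUC versus control.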

[7] = system: Rattus norvegicus; assay: Antihyperglycemic activity in Sprague-Dawley albino rat streptozotocin-induced beta-cell damaged diabetic model assessed as decrease of blood glucose level at 100 mg/kg, po administered 30 mins before glucose challenge measured after 5 hrs by glucometer; assay type: functional; design: scale not given: the % may be the effect or the level left
Procedure, shortened: (§4)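 Rats were made diabetic with streptozotocin 60 mg/kg ip in 100 mM citrate pH 4.5 after an overnight fast. Animals with glucose 144–270 mg/dl at 48 h were used, 5–6 per group. Compounds were given 100 mg/kg orally in 1.0% gum acacia. Sucrose 2.5 g/kg followed 30 min later. Glucose was read by glucostrips up to 300 min and at 24 h. Non-responders were excluded. Percent activity came from AUC versus control.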

[8] = system: Rattus norvegicus; assay: Antidyslipidemic activity in Charles Foster rat assessed as reduction of Triton WR-1339-induced increase of blood phospholipid level at 100 mg/kg, po after 18 hrs; assay type: functional; design: scale not given: the % may be the effect or the level left; procedure, shortened: as §2
[9] = Inhibition of alpha-glucosidase at 100 uM after 3 mins
Procedure, shortened: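 α-Glucosidase (0.1 mg/mL, purified) was assayed in 67 mM sodium phosphate pH 6.8 with 1.0 mg/mL glutathione. The reaction was started with 3.0 mg/mL pNPG and followed at 405 nm every 30 s for 3 min.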

[10] = biological target: T2, Glucose-6-phosphatase catalytic subunit 1 (Homo sapiens) (UniProt P35575); assay: Inhibition of glucose-6-phosphatase assessed as inositol phosphate release at 100 uM after 30 mins; details: in the assay text read “inorganic phosphate” for “inositol phosphate”
T2 sequence (whole entry): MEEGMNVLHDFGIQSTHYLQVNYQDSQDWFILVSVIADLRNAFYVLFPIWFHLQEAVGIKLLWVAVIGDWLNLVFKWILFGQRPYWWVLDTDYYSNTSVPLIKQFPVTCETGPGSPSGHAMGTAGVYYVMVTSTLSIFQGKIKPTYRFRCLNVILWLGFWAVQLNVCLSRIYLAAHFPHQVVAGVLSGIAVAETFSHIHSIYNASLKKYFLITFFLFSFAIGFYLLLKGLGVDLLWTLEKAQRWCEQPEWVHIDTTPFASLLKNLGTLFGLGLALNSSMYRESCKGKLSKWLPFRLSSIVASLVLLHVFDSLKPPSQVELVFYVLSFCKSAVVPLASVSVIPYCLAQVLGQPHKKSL
Procedure, shortened: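 Glucose-6-phosphatase was assayed in 0.3 M citrate pH 6.0 with 28 mM EDTA, 14 mM NaF, 200 mM glucose-6-phosphate and enzyme protein. After 30 min at 37 °C the reaction was stopped with 10% TCA. Activity was expressed as µmol Pi released per min per mg protein.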

[11] = Inhibition of glycogen phosphorylase assessed as […] phosphate release after 30 mins; procedure, shortened: as §3
[12] = system: Rattus norvegicus; assay: Antihyperglycemic activity in Sprague-Dawley albino rat streptozotocin-induced beta-cell damaged diabetic model assessed as decrease of blood glucose level at 100 mg/kg, po administered 30 mins before glucose challenge measured after 24 hrs by glucometer; assay type: functional; design: scale not given: the % may be the effect or the level left; procedure, shortened: as §4
[13] = system: Rattus norvegicus; assay: Antihyperglycemic activity in po dosed Sprague-Dawley albino rat streptozotocin-induced beta-cell damaged diabetic model assessed as decrease of blood glucose level […] measured after 24 hrs by glucometer; assay type: functional
[14] = species on record: Mus musculus; assay: Antihyperglycemic activity in C57BL/KsBom-db db/db mouse assessed as decrease in blood glucose AUC level measured on day 5 by oral glucose tolerance test (reference value: 30730 +/- 3687 %); assay type: functional; design: scale not given: the % may be the effect or the level left
[15] = species on record: Mus musculus; assay: Antihyperglycemic activity in C57BL/KsBom-db db/db mouse assessed as decrease in blood glucose AUC level measured on day 10 by oral glucose tolerance test (reference value: 32480 +/- 5098 %); assay type: functional; design: scale not given: the % may be the effect or the level left
[16] = biological target: T3, Tyrosine-protein phosphatase non-receptor type 1 (Homo sapiens, UniProt P18031); assay: Inhibition of PTP1B assessed as p-nitrophenolate ion production pretreated for 10 mins measured after 30 mins; procedure, shortened: as §1
T3 sequence (P18031 whole entry): T1 sequence (whole entry)

Dipeptidyl peptidase 4 (Homo sapiens), sequence (P27487 whole entry, looked up): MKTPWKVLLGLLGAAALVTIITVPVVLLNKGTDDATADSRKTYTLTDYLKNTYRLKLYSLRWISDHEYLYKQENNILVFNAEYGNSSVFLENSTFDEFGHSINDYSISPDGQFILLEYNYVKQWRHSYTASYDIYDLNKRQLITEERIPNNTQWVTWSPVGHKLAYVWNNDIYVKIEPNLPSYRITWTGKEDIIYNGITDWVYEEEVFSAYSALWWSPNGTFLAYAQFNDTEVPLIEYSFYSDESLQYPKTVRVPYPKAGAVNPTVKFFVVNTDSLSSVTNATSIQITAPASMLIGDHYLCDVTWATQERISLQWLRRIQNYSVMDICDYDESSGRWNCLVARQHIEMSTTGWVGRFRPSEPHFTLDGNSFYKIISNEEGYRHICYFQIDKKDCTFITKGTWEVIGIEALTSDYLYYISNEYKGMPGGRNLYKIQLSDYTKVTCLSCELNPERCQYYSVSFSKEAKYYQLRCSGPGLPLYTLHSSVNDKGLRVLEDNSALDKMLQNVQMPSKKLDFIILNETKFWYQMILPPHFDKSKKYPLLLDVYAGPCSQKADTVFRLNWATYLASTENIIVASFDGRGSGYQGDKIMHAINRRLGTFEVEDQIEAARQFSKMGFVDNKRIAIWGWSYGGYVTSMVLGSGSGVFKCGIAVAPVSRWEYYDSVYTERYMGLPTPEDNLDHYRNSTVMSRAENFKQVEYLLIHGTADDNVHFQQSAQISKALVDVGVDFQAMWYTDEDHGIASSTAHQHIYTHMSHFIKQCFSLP

| Compound | inhibition [1] [%] | inhibition [4] | inhibition [5] | inhibition [9] | inhibition [10] | IC50 [11] [µM] | IC50 [16] [µM] | Activity [2] [%] | Activity [3] [%] | Activity [6] [%] | Activity [7] [%] | Activity [8] [%] | Activity [12] [%] | ED50 [13] [mg/kg] | Activity [14] [%] | Activity [15] [%] |
| --- | --- | --- | --- | --- | --- | --- | --- | --- | --- | --- | --- | --- | --- | --- | --- | --- |
| CC1(C)CC(=O)C2=C(C1)NC(C(=O)O)=CC2c1ccc(Cl)cc1 (stereo not drawn) | 25.4 | inactive | 63.4% | inactive | inactive | 9.7 | – | -17.45 | -11.97 | 13.7 | 16.6 | -15.38 | 12.2 | – | – | – |
| CCOC(=O)C1(O)CC(c2ccc(F)cc2)C2=C(CC(C)(C)CC2=O)O1 (stereo not drawn) | 5.3 | inactive | 14.9% | inactive | inactive | – | – | -10.3 | -8.2 | 15.3 | – | -17.2 | – | – | – | – |
| CC1(C)CC(=O)C2=C(C1)NC(C(=O)O)=CC2c1ccccc1 (stereo not drawn) | 28.9 | 14.6% | 77.3% | 4.6% | 17.1% | 6.1 | – | -8.99 | -13.86 | 28.9 | 18.3 | -7.89 | 16.7 | – | – | – |
| COc1ccc(C2C=C(C(=O)O)NC3=C2C(=O)CC(C)(C)C3)cc1 (stereo not drawn) | 35.4 | 5.7% | 78.3% | 11.2% | inactive | 5.9 | – | -24.63 | -19.34 | 42.7 | 29.7 | -21.82 | 33.2 | 48.6 | -17.9 | -39.6 |
| Cc1ccc(C)c(OCCCC(C)(C)C(=O)O)c1 [GEMFIBROZIL] | – | – | – | – | – | – | – | -37.56 | -36.21 | – | – | -39.43 | – | – | – | – |
| CC1(C)CC(=O)C2=C(C1)NC(C(=O)O)=CC2c1ccc(Br)cc1 (stereo not drawn) | 12.3 | inactive | 81.3% | inactive | inactive | 5.3 | – | – | – | 31.7 | 17.8 | – | 13.6 | – | – | – |

More lines, main results first:

| inhibition [1] [%] | inhibition [4] | inhibition [5] | inhibition [9] | inhibition [10] | IC50 [11] [µM] | IC50 [16] [µM] | Compound | Activity [2] [%] | Activity [3] [%] | Activity [6] [%] | Activity [7] [%] | Activity [8] [%] | Activity [12] [%] | ED50 [13] [mg/kg] | Activity [14] [%] | Activity [15] [%] |
| --- | --- | --- | --- | --- | --- | --- | --- | --- | --- | --- | --- | --- | --- | --- | --- | --- |
| 84.9 | inactive | 5.89% | 12.1% | 7.16% | – | 6.3 | CC1(C)CC(=O)C2=C(C1)NC(c1ccccc1)=CC2c1ccc(Cl)cc1 (stereo not drawn) | -25.56 | -19.32 | 23.5 | 18.9 | -22.47 | 16.4 | – | – | – |
| 88.2 | inactive | 14.6% | inactive | 7.38% | – | 2.9 | CC1(C)CC(=O)C2=C(C1)NC(c1ccccc1)=CC2c1ccc(F)cc1 (stereo not drawn) | -22.45 | -26.34 | 41.3 | 29.9 | -18.83 | 32.3 | 47.3 | -13.2 | -32.6 |
| 70.3 | inactive | 17.4% | inactive | 21.9% | – | 12.6 | O=C1CCCC2=C1C(c1ccc(F)cc1)C=C(c1ccccc1)N2 (stereo not drawn) | – | – | 34.5 | 19.6 | – | 24.1 | – | – | – |
| 24.7 | inactive | 19.3% | 27.9% | 8.21% | – | – | O=C1CCCC2=C1C(c1ccc(Cl)cc1)C=C(c1ccccc1)N2 (stereo not drawn) | -6.7 | -7.89 | 24.7 | 12.9 | -5.9 | 16.9 | – | – | – |
| 41.8 | 12% | inactive | 34.3% | inactive | – | – | CC1(C)CC(=O)C2=C(C1)NC(c1ccccc1)=CC2c1ccccc1 (stereo not drawn) | -17.89 | -16.45 | 24.9 | 17.3 | -19.23 | 13.3 | – | – | – |
